Tests used:
AIK-T4 = assay: Ability to prevent HIV-1 induced T4 cell killing and HIV-1 replication.; format: functional, cell-based; settings: Homo sapiens
[1] = Similarity index (SI) value of the compound.; format: functional
How it was run: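 Computed by comparing atomic electrostatic multipoles at the atomic centres of the molecule pair. Molecule B is rotated and translated against the other by quasi-Newton minimization, using numerical first and second derivatives, with the Hessian updated after every move of B. R is replaced by R + 10^-4 to avoid division by zero. The procedure is repeated to obtain E_B.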

| Structure (SMILES) | EC50 (AIK-T4) [µM] | SI [1] |
| --- | --- | --- |
| O=S(=O)(O)c1cc(/N=N/c2cc(S(=O)(=O)O)c3cccnc3c2O)ccc1/C=C/c1ccc(/N=N/c2cc(S(=O)(=O)O)c3cccnc3c2O)cc1S(=O)(=O)O | 1.3 | 0 |
| O=S(=O)(O)c1cc(/N=N/c2ccc3cccnc3c2O)ccc1/C=C/c1ccc(/N=N/c2ccc3cccnc3c2O)cc1S(=O)(=O)O | 6.4 | 0.45 |
| COc1cc(-c2ccc(/N=N/c3ccc4c(S(=O)(=O)O)ccc(S(=O)(=O)O)c4c3N)c(OC)c2)ccc1/N=N/c1ccc2c(S(=O)(=O)O)ccc(S(=O)(=O)O)c2c1N | 13.8 | 0.5 |
| Nc1c(S(=O)(=O)O)cc2cc(S(=O)(=O)O)ccc2c1/N=N/c1ccc(/C=C/c2ccc(/N=N/c3c(N)c(S(=O)(=O)O)cc4cc(S(=O)(=O)O)ccc34)cc2S(=O)(=O)O)c(S(=O)(=O)O)c1 | 2.9 | 0.31 |
| COc1cc(-c2ccc(/N=N/c3ccc4c(S(=O)(=O)O)cc(S(=O)(=O)O)c(N)c4c3O)c(OC)c2)ccc1/N=N/c1ccc2c(S(=O)(=O)O)cc(S(=O)(=O)O)c(N)c2c1O [CHICAGO SKY BLUE SODIUM] | 4.8 | 0.4 |
| O=C(O)c1cc(O)cc(O)c1/N=N/c1ccc(/C=C/c2ccc(/N=N/c3c(O)cc(O)cc3C(=O)O)cc2S(=O)(=O)O)c(S(=O)(=O)O)c1 | 1.4 | 0.16 |
| Nc1cc(N)c(/N=N/c2ccc(/C=C/c3ccc(/N=N/c4c(N)cc(N)cc4C(=O)O)cc3S(=O)(=O)O)c(S(=O)(=O)O)c2)c(C(=O)O)c1 | 31 | 0.69 |

Source: ChEMBL document CHEMBL1128679, “Molecular similarity from atomic electrostatic multipole comparisons. Application to anti-HIV drugs” (J Med Chem, 1995)
